{"source": "ChEMBL document CHEMBL3872233", "about": "“Topical Treatment of Leishmania tropica Infection Using (-)-α-Bisabolol Ointment in a Hamster Model: Effectiveness and Safety Assessment” (J Nat Prod, 2016)", "key": {"Leishmania tropica [1]": {"test_system": "Leishmania tropica", "test": "(§1) Antileishmanial activity against Leishmania tropica MHOM/MA/1988/LEM1314 promastigotes infected in Syrian hamster assessed as reduction in parasite load in foodpad skin at 200 mg administered once daily through oral gavage for 3 weeks starting at week 7 post infection measured 1 week post last dose by qPCR analysis relative to control", "format": "functional", "parameters": "scale not given: the % may be the effect or the level left", "in_short": "(§2)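 Hamsters were infected in the footpad and treated daily for 21 days from week 7 post-infection, n = 10/group, and sacrificed 1 week after the last dose. Footpad skin, liver and spleen DNA was assayed by L. tropica-specific TaqMan qPCR (chromosome 29 target), in triplicate with 50 ng DNA per 25 μL reaction. Load was interpolated from Ct on a calibration curve of promastigote DNA, relative to base-ointment controls.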"}, "Leishmania tropica [2]": {"test_system": "Leishmania tropica", "test": "as §1, with “lesion thickness” for “parasite load in foodpad skin”, “dose” for “dose by qPCR analysis”", "format": "functional", "parameters": "scale not given: the % may be the effect or the level left", "in_short": "(§3)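 L. tropica stationary-phase promastigotes (3 × 10^7 in 50 μL PBS) injected into the left hind footpad. Treatment began at week 7 (+75% footpad thickness) and ran daily for 21 days, n = 10/group. Routes were 50 mg ointment on the lesion (cetyl alcohol/lanolin/petrolatum base), gavage in olive oil, or intralesional meglumine antimoniate 2 mg SbV/kg. Lesion thickness was measured weekly against base-only ointment; sacrifice was 1 week after the last dose.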"}, "Leishmania tropica [3]": {"test_system": "Leishmania tropica", "test": "as §1, with “lesion thickness” for “parasite load in foodpad skin”, “5 %” for “200 mg”, “tropically on footpad” for “through oral gavage”, “dose” for “dose by qPCR analysis”", "format": "functional", "parameters": "scale not given: the % may be the effect or the level left", "in_short": "as §3"}, "Leishmania tropica [4]": {"test_system": "Leishmania tropica", "test": "as §1, with “2.5 %” for “200 mg”, “tropically on footpad” for “through oral gavage”", "format": "functional", "parameters": "scale not given: the % may be the effect or the level left", "in_short": "as §2"}, "Syrian golden hamster [5]": {"test_system": "Syrian golden hamster", "test": "Toxicity in Syrian hamster assessed as stress at 500 mg/kg, po or 5 % administered tropically on footpad for 28 days", "format": "organism-based, Mesocricetus auratus", "details": "in vivo, 672 h"}, "Syrian golden hamster [6]": {"test_system": "Syrian golden hamster", "test": "Toxicity in Syrian hamster assessed as redness at 500 mg/kg, po or 5 % administered tropically on footpad for 28 days", "format": "organism-based, Mesocricetus auratus", "details": "in vivo, 672 h"}, "Syrian golden hamster [7]": {"test_system": "Syrian golden hamster", "test": "Toxicity in Syrian hamster assessed as mean serum AST levels at 5 % administered tropically on footpad for 28 days (reference value: 83.4 +/- 4.2 U/L)", "format": "organism-based, Mesocricetus auratus", "details": "in vivo, topical_or_ocular, 672 h"}, "Syrian golden hamster [8]": {"test_system": "Syrian golden hamster", "test": "Toxicity in Syrian hamster assessed as mean serum AST levels at 500 mg/kg administered through oral gavage for 28 days (reference value: 83.4 +/- 4.2 U/L)", "format": "organism-based, Mesocricetus auratus", "details": "in vivo, 672 h"}, "Syrian golden hamster [9]": {"test_system": "Syrian golden hamster", "test": "Toxicity in Syrian hamster infected with Leishmania tropica MHOM/MA/1988/LEM1314 promastigotes assessed as mean serum creatinine levels at 1 % administered tropically on footpad for 3 weeks starting at week 7 post infection measured 1 week post last dose (reference value: 0.19 mg/dl)", "format": "organism-based, Mesocricetus auratus", "details": "in vivo, topical_or_ocular, 168 h"}, "Syrian golden hamster [10]": {"test_system": "Syrian golden hamster", "test": "Toxicity in Syrian hamster assessed as urea levels at 5 % administered tropically on footpad for 28 days (reference value: 33.2 +/- 2.8 mg/dl)", "format": "organism-based, Mesocricetus auratus", "details": "in vivo, topical_or_ocular, 672 h"}, "Syrian golden hamster [11]": {"test_system": "Syrian golden hamster", "test": "Toxicity in Syrian hamster assessed as urea levels at 500 mg/kg administered through oral gavage for 28 days (reference value: 33.2 +/- 2.8 mg/dl)", "format": "organism-based, Mesocricetus auratus", "details": "in vivo, 672 h"}, "Syrian golden hamster [12]": {"test_system": "Syrian golden hamster", "test": "Toxicity in Syrian hamster infected with Leishmania tropica MHOM/MA/1988/LEM1314 promastigotes assessed as urea levels at 200 mg/kg administered through oral gavage for 3 weeks starting at week 7 post infection measured 1 week post last dose (reference value: 32.5 +/- 0.8 mg/dl)", "format": "organism-based, Mesocricetus auratus", "details": "in vivo, 168 h"}, "Syrian golden hamster [13]": {"test_system": "Syrian golden hamster", "test": "Toxicity in Syrian hamster infected with Leishmania tropica MHOM/MA/1988/LEM1314 promastigotes assessed as urea levels at 2.5 % administered tropically on footpad for 3 weeks starting at week 7 post infection measured 1 week post last dose (reference value: 32.5 +/- 0.8 mg/dl)", "format": "organism-based, Mesocricetus auratus", "details": "in vivo, topical_or_ocular, 168 h"}, "Syrian golden hamster [14]": {"test_system": "Syrian golden hamster", "test": "Toxicity in Syrian hamster infected with Leishmania tropica MHOM/MA/1988/LEM1314 promastigotes assessed as urea levels at 5 % administered tropically on footpad for 3 weeks starting at week 7 post infection measured 1 week post last dose (reference value: 32.5 +/- 0.8 mg/dl)", "format": "organism-based, Mesocricetus auratus", "details": "in vivo, topical_or_ocular, 168 h"}, "Syrian golden hamster [15]": {"test_system": "Syrian golden hamster", "test": "Toxicity in Syrian hamster infected with Leishmania tropica MHOM/MA/1988/LEM1314 promastigotes assessed as spleen weight at 1 % administered tropically on footpad for 3 weeks starting at week 7 post infection measured 1 week post last dose (reference value: 178.8 +/- 1.2 mg)", "format": "organism-based, Mesocricetus auratus", "details": "in vivo, topical_or_ocular, 168 h"}, "Syrian golden hamster [16]": {"test_system": "Syrian golden hamster", "test": "Toxicity in Syrian hamster infected with Leishmania tropica MHOM/MA/1988/LEM1314 promastigotes assessed as liver weight at 200 mg/kg administered through oral gavage for 3 weeks starting at week 7 post infection measured 1 week post last dose (reference value: 3.3 +/- 0.2 g)", "format": "organism-based, Mesocricetus auratus", "details": "in vivo", "in_short": "(§4)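 Infected hamsters were treated daily for 21 days from week 7 post-infection (ointment 1–5%, 200 mg/kg gavage, or intralesional meglumine antimoniate 2 mg SbV/kg). Clinical signs and body weight were monitored during treatment and a 7-day follow-up. After sacrifice, liver and spleen were weighed and serum ALP, ALT, creatinine, urea and AST were measured with kits, compared with untreated infected animals.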"}, "Syrian golden hamster [17]": {"test_system": "Syrian golden hamster", "test": "Toxicity in Syrian hamster infected with Leishmania tropica MHOM/MA/1988/LEM1314 promastigotes assessed as liver weight at 1 % administered tropically on footpad for 3 weeks starting at week 7 post infection measured 1 week post last dose (reference value: 3.3 +/- 0.2 g)", "format": "organism-based, Mesocricetus auratus", "details": "in vivo, topical_or_ocular, 168 h", "in_short": "as §4"}, "Syrian golden hamster [18]": {"test_system": "Syrian golden hamster", "test": "Toxicity in Syrian hamster infected with Leishmania tropica MHOM/MA/1988/LEM1314 promastigotes assessed as diarrhea at 200 mg/kg administered through oral gavage for 3 weeks starting at week 7 post infection measured during compound dosing or measured 1 week post last dose", "format": "organism-based, Mesocricetus auratus", "details": "in vivo, 168 h", "in_short": "as §4"}, "Syrian golden hamster [19]": {"test_system": "Syrian golden hamster", "test": "Toxicity in Syrian hamster infected with Leishmania tropica MHOM/MA/1988/LEM1314 promastigotes assessed as redness at 200 mg/kg administered through oral gavage for 3 weeks starting at week 7 post infection measured during compound dosing or measured 1 week post last dose", "format": "organism-based, Mesocricetus auratus", "details": "in vivo, 168 h", "in_short": "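Infected hamsters (footpad, 3 × 10^7 promastigotes) were gavaged daily for 21 days from week 7 post-infection at 200 mg/kg in olive oil, n=10.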"}, "Leishmania tropica [20]": {"test_system": "Leishmania tropica", "test": "as §1, with “liver” for “foodpad skin”, “2.5 %” for “200 mg”, “tropically on footpad” for “through oral gavage”", "format": "functional, tissue-based", "in_short": "as §2"}, "Leishmania tropica [21]": {"test_system": "Leishmania tropica", "test": "as §1, with “liver” for “foodpad skin”, “5 %” for “200 mg”, “tropically on footpad” for “through oral gavage”", "format": "functional, tissue-based", "in_short": "as §2"}, "Leishmania tropica [22]": {"test_system": "Leishmania tropica", "test": "as §1, with “spleen” for “foodpad skin”", "format": "functional", "in_short": "as §2"}, "Leishmania tropica [23]": {"test_system": "Leishmania tropica", "test": "as §1, with “spleen” for “foodpad skin”, “1 %” for “200 mg”, “tropically on footpad” for “through oral gavage”", "format": "functional", "in_short": "as §2"}, "Leishmania tropica [24]": {"test_system": "Leishmania tropica", "test": "as §1, with “spleen” for “foodpad skin”, “2 mg/kg” for “200 mg”, “administered intralesionally” for “administered”, “on footpad” for “through oral gavage”", "format": "functional, organism-based", "in_short": "as §2"}, "Leishmania tropica [25]": {"test_system": "Leishmania tropica", "test": "as §1, with “amastigote levels” for “parasite load”, “skin macerate” for “skin”, “Giemsa staining-based method” for “qPCR analysis relative to control”", "format": "functional"}}, "note": "The source made the active and inactive calls. The calls are words filed in the database; no cut-off is given here.", "data": [{"smiles": "CC(C)=CCC[C@](C)(O)[C@@H]1CC=C(C)CC1", "note": "[LEVOMENOL]", "values": [{"measurement": "Activity", "setting": "Leishmania tropica [1]", "result": 74, "unit": "%"}, {"measurement": "Activity", "setting": "Leishmania tropica [2]", "result": 62.5, "unit": "%"}, {"measurement": "Activity", "setting": "Leishmania tropica [3]", "result": 55.2, "unit": "%"}, {"measurement": "Activity", "setting": "Leishmania tropica [4]", "result": 83, "unit": "%"}, {"measurement": "Activity", "setting": "Syrian golden hamster [5]", "result": "Non-Toxic"}, {"measurement": "Activity", "setting": "Syrian golden hamster [6]", "result": "Non-Toxic"}, {"measurement": "Activity", "setting": "Syrian golden hamster [7]", "result": 83.4, "unit": "U/L"}, {"measurement": "Activity", "setting": "Syrian golden hamster [8]", "result": 82.2, "unit": "U/L"}, {"measurement": "Activity", "setting": "Syrian golden hamster [9]", "result": 0.22, "unit": "mg/dL"}, {"measurement": "Activity", "setting": "Syrian golden hamster [10]", "result": 33.9, "unit": "mg/dL"}, {"measurement": "Activity", "setting": "Syrian golden hamster [11]", "result": 33.7, "unit": "mg/dL"}, {"measurement": "Activity", "setting": "Syrian golden hamster [12]", "result": 34.4, "unit": "mg/dL"}, {"measurement": "Activity", "setting": "Syrian golden hamster [13]", "result": 33.6, "unit": "mg/dL"}, {"measurement": "Activity", "setting": "Syrian golden hamster [14]", "result": 34.2, "unit": "mg/dL"}, {"measurement": "Activity", "setting": "Syrian golden hamster [15]", "result": 175.3, "unit": "mg"}, {"measurement": "Activity", "setting": "Syrian golden hamster [16]", "result": 3, "unit": "g"}, {"measurement": "Activity", "setting": "Syrian golden hamster [17]", "result": 3.2, "unit": "g"}, {"measurement": "Activity", "setting": "Syrian golden hamster [18]", "result": "Non-Toxic"}, {"measurement": "Activity", "setting": "Syrian golden hamster [19]", "result": "Non-Toxic"}, {"measurement": "Activity", "setting": "Leishmania tropica [20]", "result": "Active"}, {"measurement": "Activity", "setting": "Leishmania tropica [21]", "result": "Active"}, {"measurement": "Activity", "setting": "Leishmania tropica [22]", "result": "Active"}, {"measurement": "Activity", "setting": "Leishmania tropica [23]", "result": "Active"}, {"measurement": "Activity", "setting": "Leishmania tropica [24]", "result": "Active"}, {"measurement": "Activity", "setting": "Leishmania tropica [25]", "result": "Active"}]}]}
